# Compound activity: PubChem BioAssay, The Scripps Research Institute Molecular Screening Center
# IMP-1 inh: blocks Pseudomonas aeruginosa IMP-1 metallo-beta-lactamase | purified IMP-1, nitrocefin hydrolysis, epi-absorbance fluorescence | inhibition, % at 5.6 µM | 0.45% of 290,000 active;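 active = inhibition above the mean plus 3 SD of all compounds in the same screening run, cut at about 4.5% in these data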;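 also: 0% = IMP-1 with DMSO and 100% = DMSO wells lacking enzyme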
#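 System: purified recombinant IMP-1 beta-lactamase. Medium: Zinc- and detergent-supplemented HEPES buffer, pH 7.1. Compound: one 5.6 µM dose […]. Schedule: 15 min preincubation plus 25 min reaction at 25 °C. Technique: Epi-absorbance fluorescence, 480 nm excitation, 530 nm emission.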
# PfM18AAP inh: PfM18AAP enzyme inhibition; AID 1822; 1.2% of 290,000 active; recombinant PfM18AAP, H-Glu-NHMec fluorogenic cleavage; inhibition, % at 7.35 µM;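 active = inhibition above the campaign mean inhibition over all tested compounds plus 3 SD, cut at about 28% in these data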;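 also: 0% = plate median of test compound wells and 100% = 2 mM ZnCl2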
# sPLA2-III inh: Blocks human group III sPLA2 activity. Q9NZ20. QFRET BODIPY PC-A2 liposome hydrolysis, fluorescence. inhibition, % at 12.2 µM. 0.56% of 370,000 active. AID 743126;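 active = inhibition above mean plus 3 SD of compounds lying within the high and low control bounds, cut at about 19% in these data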;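 also: 0% = median of test compound wells and 100% = no enzyme DMSO wells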
# Target sequence (Q9NZ20 whole entry, looked up): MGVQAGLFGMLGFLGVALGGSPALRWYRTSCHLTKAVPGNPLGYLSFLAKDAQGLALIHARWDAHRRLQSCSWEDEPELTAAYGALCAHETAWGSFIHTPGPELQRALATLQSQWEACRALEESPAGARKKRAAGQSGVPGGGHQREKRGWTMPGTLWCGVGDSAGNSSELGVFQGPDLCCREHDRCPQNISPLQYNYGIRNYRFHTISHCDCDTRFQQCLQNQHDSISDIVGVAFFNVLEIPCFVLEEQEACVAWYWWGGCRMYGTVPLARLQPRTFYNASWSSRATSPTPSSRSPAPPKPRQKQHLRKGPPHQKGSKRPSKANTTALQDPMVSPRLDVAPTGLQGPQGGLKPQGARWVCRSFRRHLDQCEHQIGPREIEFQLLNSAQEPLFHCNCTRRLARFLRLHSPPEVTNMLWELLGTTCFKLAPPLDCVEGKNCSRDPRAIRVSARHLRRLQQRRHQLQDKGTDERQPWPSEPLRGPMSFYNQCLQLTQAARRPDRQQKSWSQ
# VIM-2 inh: inhibitors of Pseudomonas aeruginosa VIM-2 metallo-beta-lactamase; purified VIM-2, nitrocefin hydrolysis, epi-absorbance fluorescence; inhibition, % at 5.6 µM; AID 1527; 0.89% of 290,000 active;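 active = inhibition above the mean of all tested compounds plus 3 SD, cutoff set per screening run, cut at about 7.5% in these data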;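 also: red hydrolysis product quenches plate fluorescence so inhibitors raise well fluorescence; 0% = enzyme with DMSO and 100% = DMSO without enzyme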
# Starred values were filed as active, the others as inactive; x = no result given. In the library only some 2.4% were active in any assay of this set; here they are far more common.
SMILES,IMP-1 inh,PfM18AAP inh,sPLA2-III inh,VIM-2 inh
C=CCN1[C@H](C#N)[C@@H](c2ccc(C#Cc3cccnc3)cc2)[C@H]1CO,x,x,-2,x
O=C(Nc1cc([N+](=O)[O-])ccc1O)c1cccc([N+](=O)[O-])c1,-3,-1,2,-3
COc1ccc(C(=O)Nc2ccc(Cn3ccnc3)cc2)cc1OC,-3,-8,-7,8.5*
C=CCN1C(=O)[C@@H](CC(=O)NCCc2ccccc2OC)[C@]2(C(=O)OC)CCCCC=C12,x,x,4,x
CCCCOCCCNC(=O)C[C@H]1C(=O)N(Cc2ccc(OC)cc2)C2=CCCCC[C@@]21C(=O)OC,x,x,-14,x
O=C(CC1(O)C(=O)N(Cc2cccc3ccccc23)c2ccccc21)c1cccnc1 (stereo not given),-3,8,0,-3
O=C(c1cc(Cl)cc(Cl)c1)N1CC[C@H]2[C@H](CCCN2Cc2ccccc2)C1,x,x,-2,x
COc1ccccc1Nc1c2c(nc3ccc(N)cc13)CCCC2,-4,-4,12,8.7*
O=C(NNC(=O)c1ccc(Br)s1)NC1CCCCC1,0,28*,7,-1
Nc1ccc2nc(-c3cccc(-c4nc5ccc(N)cc5[nH]4)n3)[nH]c2c1,-5,9,-4,10.0*
CCCN1Cc2cccc(C(=O)Nc3ccc(OC)c(OC)c3)c2C1=O,x,x,13,x
Cc1cccc(Nc2c3c(nc4ccccc24)CCC3)c1,-4,-1,5,7
O=C(CC(CC(=O)c1ccccc1)c1ccccc1)c1ccccc1,-2,5,-5,-3
CCC(=O)Nc1nc2ccc(NC(C)=O)cc2s1,6.2*,-19,11,-2
CC(=O)c1ccc(Nc2cc(C)nc3c(C)cc(C)cc23)cc1,-3,7,-6,8.0*
COC(=O)c1oc2ccc(Br)cc2c1NC(=O)CCN1CCOCC1,0,0,1,1
O=C(O)CCC(=O)N1N=C(c2ccc(Br)cc2)CC1c1cccs1 (stereo not given),-3,-5,-1,7.9*
CCCCCn1nnnc1C1c2ccccc2OCC(=O)N1Cc1ccco1 (stereo not given),x,x,7,x
O=C(NCc1cccnc1)c1ccc2c(c1)N(Cc1ccccc1)CCS2,-2,30*,-9,0
O=C1C(NS(=O)(=O)c2ccc(Cl)cc2)=C(N2CCCCC2)C(=O)c2ccccc21,0,-1,3,9.3*
C=CCn1c(SCC(=O)N2CCN(C(=O)c3ccco3)CC2)nc2sc(CC)cc2c1=O,-1,-4,-5,12*
CC(=O)c1ccc(NC(=O)c2cccc(NC(=O)c3ccccc3)c2)cc1,7.2*,-1,-4,-1
O=C(Nc1cccc([N+](=O)[O-])c1)c1cccc(C(=O)Nc2cccc([N+](=O)[O-])c2)c1,8.7*,1,-2,-1
COC(=O)C1=C(C)N(Cc2ccc(C(F)(F)F)cc2)C(=NCc2ccc(OC)cc2)NC1c1ccccc1C(F)(F)F (stereo not given),x,x,3,x
Nc1[nH]c2cc(Cl)ccc2c1C(=O)N1CCOCC1,x,x,11,x
SMILES,IMP-1 inh,PfM18AAP inh,sPLA2-III inh,VIM-2 inh
COC(=O)[C@]12C[C@H](CC(=O)NCc3cccc(C(F)(F)F)c3)C(=O)N(Cc3ccccc3)C1=C[C@H](C(C)(C)C)O[C@@H]2C,x,x,-12,x
COc1ccc2nc(C)cc(N/N=C/c3ccc(F)cc3)c2c1,-4,4,-10,8.6*
C=CCN1[C@H](Cc2ccccc2)COc2cccc(N3CCCC3)c2S1(=O)=O,x,x,6,x
CN1CCN(C(=O)c2ccc3c(c2)NC(=O)/C(=C/c2ccccc2)S3)CC1,-1,0,-21,8.0*
Nc1nc(SCC(=O)NCCO)nc2sc3c(c12)CCCC3,-3,-3,1,2
Cc1nn(-c2ccccc2)c(OC(=O)c2cccs2)c1S(=O)(=O)c1ccccc1,-5,7,-1,-2
O=C(Nc1cc([N+](=O)[O-])ccc1O)c1cccc(C(=O)Nc2cc([N+](=O)[O-])ccc2O)c1,26*,-1,-6,-1
CC(C)Sc1nc2ccccc2n2cnnc12,-2,9,1,11*
CCOC(=O)C1=C(C)Nc2sc(C(=O)c3ccc(C)cc3)c(N)c2C1c1ccc(C(=O)OC)cc1 (stereo not given),-3,3,-7,7.8*
COc1ccccc1Nc1ccc([N+](=O)[O-])cc1N,-4,31*,10,0
COC(=O)c1ccc(Nc2cc(C)nc3ccccc23)cc1,-1,-2,12,1
Cc1cc(Nc2cccc(Cl)c2)c2ccccc2n1,-3,4,-7,0
COc1ccc(OC)c2c(C)c(C)[nH]c12,0,-8,17,8.2*
NS(=O)(=O)c1ccc(N/N=C/c2ccc(O)c(O)c2O)c([N+](=O)[O-])c1,-1,50*,14,1
O=C(NNC(=O)c1nn(-c2ccc(F)cc2)ccc1=O)c1ccccc1Cl,8.4*,5,2,-3
COc1cc(NC(=O)C2CCCN(S(=O)(=O)c3ccccc3)C2)cc(OC)c1 (stereo not given),x,x,-17,x
CC(COc1ccc(C#N)c(F)c1)CN1CCC(C(O)(c2ccccc2)c2ccccc2)CC1 (stereo not given),x,x,-22,x
Clc1ncnc2c1oc1ccccc12,-1,-15,0,1
COc1ccc(OC)c2c(=O)cc(C(=O)O)[nH]c12,-5,10,-1,-2
NC(=O)NNC(=S)Nc1cccc2ccccc12,-2,50*,9,-2
COc1cccc(/C=N/NC(=S)Nc2cccc(C(=O)O)c2)c1,-2,29*,6,9.1*
Cc1ccc(S(=O)(=O)N(C)c2nc3ccccc3[nH]c2=S)cc1,8.7*,22,-8,2
CCOC(=O)N1CCN(C2=C(NS(=O)(=O)c3ccccc3)C(=O)c3ccccc3C2=O)CC1,-2,26,15,9.4*
O=C(O)C(c1ccccc1)N1C(=O)/C(=C\c2ccc(-c3ccccc3Cl)o2)SC1=S (stereo not given),9.4*,10,-5,0
CN1CCN(CC(=O)Nc2c(C(=O)c3ccccc3)oc3ccccc23)CC1,-2,1,-9,10*
SMILES,IMP-1 inh,PfM18AAP inh,sPLA2-III inh,VIM-2 inh
CC(=O)c1cc(N2CCOCC2)ccc1[N+](=O)[O-],-1,-13,2,-2
COC(=O)COc1ccc2oc(=O)cc(-c3cc4cccc(OC)c4o3)c2c1,9.7*,0,9,-2
CCC(CO)[n+]1c(C)cc(/C=C2\Sc3ccccc3N2Cc2ccccc2)cc1C (stereo not given),9.9*,27,-8,-1
Cc1ccc(Oc2ncccc2/C=N/OCc2ccc(Cl)c(Cl)c2)cc1,4.7*,5,-3,0
CC(C)CC(=O)NNC(=S)Nc1ccc(S(N)(=O)=O)cc1,-3,29*,17,-3
CC(=O)NN1C(=O)c2ccc(Oc3cccc([N+](=O)[O-])c3)cc2C1=O,6.0*,11,4,6
